Assay outcomes (PubChem)
In the library only some 2.5% were active in any assay of this set; here they are far more common.
dFosB act-1 – mouse delta FosB homodimer activation; activation, % at 25 µM; AID 493131; 0.99% of 340,000 active; purified delta FosB, TAMRA-CDK5 oligo fluorescence polarization; percent of positive-control signal above neutral wells;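 active = mean activation above about 17%, with every replicate also reaching it, limit read from the data, passing the limit was not always enough; inconclusive = only one of the two conditions met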
SR-BI uptake up – activators of SR-BI mediated HDL lipid uptake. CHO ldlA[mSR-BI] cells, DiI-HDL uptake fluorescence, 3 h; 100 = double the neutral-control signal. activation, % at 12.5 µM. 0.096% of 320,000 active. AID 504775;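 active = mean replicate activation of at least 60% and every replicate at or above 60%; inconclusive = mean or all-replicate condition met, but not both; inactive = mean below 60% and not all replicates reaching 60%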
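Material: SR-BI-overexpressing, LDLR-lacking CHO cells | Dosing: Single compound concentration, delivered by pin transfer | Probe or stimulus: Labelled HDL, 10 µg/mL | Signal: Bottom-read cell fluorescence after medium removal, ex 550/em 595 nm | Schedule: 3 h, 37 °C | Evaluation: HDL uptake via cellular fluorescence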
CDK5 inh – CDK5/p35 (human) kinase inhibition; Q00535+Q15078; Recombinant CDK5/p35, ADP-Glo luminescence, 60 min; inhibition, % at 10 µM; 0.01% of 330,000 active;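 active = highest replicate inhibition of at least 50% and at least 75% of replicates reaching 50%; inconclusive = only one of the two criteria met; inactive = both criteria failed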
Dyrk1A ADPGlo – Dyrk1A (rat) kinase inhibition | inhibition, % at 12.5 µM | 0.43% of 310,000 active | Q63470 | ADP-Glo luminescence, NFATc1 peptide
NSD2 inh – inhibitors of human histone methyltransferase NSD2 | O96028 | NSD2 peptide methylation, AlphaScreen, 120 min | 0.54% of 310,000 active | AID 743445 | inhibition, % at 12.5 µM
Target sequence (O96028 whole entry, looked up): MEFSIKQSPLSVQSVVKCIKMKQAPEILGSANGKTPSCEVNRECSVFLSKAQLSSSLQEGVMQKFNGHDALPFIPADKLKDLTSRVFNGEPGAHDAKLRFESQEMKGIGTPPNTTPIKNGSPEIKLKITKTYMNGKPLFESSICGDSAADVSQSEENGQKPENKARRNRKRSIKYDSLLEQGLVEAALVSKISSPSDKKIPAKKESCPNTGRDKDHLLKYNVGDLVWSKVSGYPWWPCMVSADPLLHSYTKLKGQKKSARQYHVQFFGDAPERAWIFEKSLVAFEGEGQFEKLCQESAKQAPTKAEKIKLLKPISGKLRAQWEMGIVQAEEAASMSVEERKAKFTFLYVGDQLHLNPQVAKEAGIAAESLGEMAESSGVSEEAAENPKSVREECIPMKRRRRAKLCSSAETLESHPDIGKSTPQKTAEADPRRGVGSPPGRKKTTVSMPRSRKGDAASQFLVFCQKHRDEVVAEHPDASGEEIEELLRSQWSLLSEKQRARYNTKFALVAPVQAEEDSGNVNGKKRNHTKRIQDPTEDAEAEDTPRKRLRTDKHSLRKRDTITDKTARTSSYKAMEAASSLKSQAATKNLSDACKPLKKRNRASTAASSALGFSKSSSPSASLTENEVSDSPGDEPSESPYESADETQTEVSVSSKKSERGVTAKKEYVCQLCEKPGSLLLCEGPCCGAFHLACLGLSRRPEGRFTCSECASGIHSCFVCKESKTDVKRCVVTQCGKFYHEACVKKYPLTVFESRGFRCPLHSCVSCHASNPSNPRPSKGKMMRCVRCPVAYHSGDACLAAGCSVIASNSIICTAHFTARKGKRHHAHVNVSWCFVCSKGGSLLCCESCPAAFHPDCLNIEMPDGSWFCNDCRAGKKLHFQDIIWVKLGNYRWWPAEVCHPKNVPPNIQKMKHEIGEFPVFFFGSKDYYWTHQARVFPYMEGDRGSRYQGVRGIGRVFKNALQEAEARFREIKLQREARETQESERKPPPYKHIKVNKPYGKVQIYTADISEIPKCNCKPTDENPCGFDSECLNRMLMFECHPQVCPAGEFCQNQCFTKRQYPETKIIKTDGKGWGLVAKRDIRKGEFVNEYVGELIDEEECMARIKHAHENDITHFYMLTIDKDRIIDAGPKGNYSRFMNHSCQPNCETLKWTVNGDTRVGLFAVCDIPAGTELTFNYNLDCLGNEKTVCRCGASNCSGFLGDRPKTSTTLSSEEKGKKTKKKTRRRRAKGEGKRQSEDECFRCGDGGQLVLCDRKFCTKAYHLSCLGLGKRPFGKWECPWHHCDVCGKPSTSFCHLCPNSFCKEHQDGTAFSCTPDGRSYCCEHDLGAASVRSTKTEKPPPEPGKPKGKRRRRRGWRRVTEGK
SR-BI HDL uptake – blocks mouse SR-BI lipid uptake from DiI-HDL | Q61009 | ldlA[mSR-BI] CHO cells, DiI-HDL uptake fluorescence, 3 h | inhibition, % at 12.5 µM | 0.96% of 320,000 active | AID 488896;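 active = mean replicate inhibition of at least 70% and a set share of replicates each scoring 70 or more; inconclusive = meets just one of the two criteria; inactive = fails both criteria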
dFosB act-2 – enhances mouse delta FosB homodimer binding to DNA; purified delta FosB, TAMRA-CDK5 oligo fluorescence polarization; normalised: neutral wells 0, positive control 100; activation, % at 24.9 µM; shares compounds with dFosB act-1; 2,400 tested, under 10 active;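 active = highest replicate activation at or above 34% and every replicate reaching that threshold; inconclusive = meets only one of the two criteria; inactive = meets neither criterion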;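 note: higher polarization means more probe DNA bound by delta FosB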
A number is an active result; . = inactive; ? = inconclusive; / = not tested or not shown. Cut-off read from the data, not from the text of the source, unless noted: active = inhibition above about 50%; inactive = the rest.

SMILES	dFosB act-1	SR-BI uptake up	CDK5 inh	Dyrk1A ADPGlo	NSD2 inh	SR-BI HDL uptake	dFosB act-2
Cc1c(C(=O)OCC(=O)Nc2ccc(S(N)(=O)=O)cc2)oc2c1ccc1ccccc12	29	.	.	.	.	.	.
CC(=O)n1cc(/C=N/NC(=O)c2ccccc2O)c2ccccc21	28.7	.	.	.	.	.	.
COc1ccccc1NC(=O)c1ccc(NC(=O)Cc2n[nH]c(=O)c3ccccc23)cc1	25	.	.	.	/	.	.
CCC[C@H]1[C@@H](NC(=O)c2cccc(Cl)c2)CC[C@@]23CCCN2C(=O)CCC[C@@H]13	/	/	/	/	.	/	/
COc1ccccc1CC(=O)N1CCN(S(=O)(=O)c2ccccc2)CC1	.	.	.	.	.	.	/
O=C(CSc1nnc(-c2cccnc2)n1-c1ccc(Cl)cc1)Nc1ccc(S(=O)(=O)Nc2nccs2)cc1	/	/	/	/	.	/	/
CC(C)(C)c1ccc(C(=O)NCC(=O)N2CCCCCC2)cc1	.	.	.	.	.	.	/
C=CCNc1nc(Nc2ccc(-c3nc4ccccc4o3)cc2)nc(N2CCOCC2)n1	28.3	.	.	.	.	.	.
COc1ccc(/C=N/NC(=O)c2ccc(NC(C)=O)cc2)cc1COc1ccc(F)cc1F	68	.	.	.	.	.	.
CCOc1ccc(-n2c(SCC(=O)Nc3cc(C)on3)nc3c([nH]c4ccccc43)c2=O)cc1	41	.	.	.	/	.	.
CC(C)(C)c1ccc(C(=O)N2CCN(c3ncccn3)CC2)cc1	.	.	.	.	.	.	/
O=C(N/N=C/c1cc([N+](=O)[O-])ccc1Cl)c1ccc2nc[nH]c2c1	35.0	.	.	.	.	.	.
O=c1ccn(-c2cccc(C(F)(F)F)c2)nc1-c1ccn(-c2ccccc2F)n1	.	.	.	.	.	.	/
CC(=O)CSc1ccc(-c2nc3cc(C)c(C)cc3[nH]2)cn1	.	.	.	.	.	.	/
Cc1ccc(/C=N\NC(=O)Cc2noc3ccccc23)cc1	22	.	.	.	.	.	?
C/C(=N/NC(=O)C1CCCC1)c1ccc(NC(=O)C(F)(F)F)cc1	.	.	.	.	.	.	/
COc1ccc(Cl)cc1NC(=O)C(C)OC(=O)c1ccc(NS(=O)(=O)c2ccc3[nH]c(=O)[nH]c3c2)cc1 (stereo unspecified)	.	.	.	/	.	.	/
Cc1ccc(-c2nnc(NC3CCCCC3)c3ccccc23)cc1S(=O)(=O)N1CCN(C)CC1	.	.	.	.	.	.	/
NC1=NC[C@@H](Cc2ccc(O)cc2)N1CCc1cc(C(F)(F)F)cc(C(F)(F)F)c1	22	.	.	/	/	.	.
CCn1c(C)c(P(c2ccccc2)c2ccccc2)[n+]2ccccc12	.	/	.	.	.	/	/
CC1(Cc2ccc(OC(F)(F)F)cc2)C(=O)Nc2ccc(OC(F)(F)F)cc21 (stereo unspecified)	/	/	/	/	.	/	/
CNc1c(NS(=O)(=O)c2ccc(OC)cc2)c(=O)oc2ccccc12	31	.	.	.	.	.	.
Cc1cccc(NS(=O)(=O)c2ccc3c(c2)Cc2cc(S(=O)(=O)Nc4cccc(C)c4C)ccc2-3)c1C	24.3	.	.	.	.	.	.
COc1ccc2cc(OCC(=O)NNC(=O)Nc3ccc(C(C)=O)cc3)ccc2c1	99	.	.	.	.	.	.
CCCOc1cccc(-c2nn(-c3ccccc3)cc2/C=C(\C#N)C(=O)NCCCn2ccnc2)c1	.	.	.	.	.	.	/
SMILES	dFosB act-1	SR-BI uptake up	CDK5 inh	Dyrk1A ADPGlo	NSD2 inh	SR-BI HDL uptake	dFosB act-2
CC1C(=O)N2CCCc3cc(NC(=O)c4ccccc4F)cc1c32 (stereo unspecified)	.	.	.	.	.	.	/
Cc1cccc(C)c1NC(=O)Cn1nc(-c2ccccc2)nc1-c1ccccc1	45	.	.	.	.	.	.
Fc1cccc(-c2cc3nc(-c4ccccc4)cc(N4CCC5(CC4)OCCO5)n3n2)c1	.	.	.	.	.	.	/
CC(C)C(=O)Nc1cccc(NC(=S)NC(=O)c2ccc3c(c2)OCO3)c1	.	.	.	.	.	.	/
CCN1CCN(c2cc(C(C)C)nc3c(-c4ccccc4)c(C)nn23)CC1	/	/	/	/	.	/	/
Cn1c(=O)c(=O)n(C)c2cc(S(=O)(=O)CCC(=O)Nc3cccc(C(F)(F)F)c3)ccc21	21	.	/	/	.	.	.
O=C(Nc1ccc2nc3ccccc3nc2c1)c1ccc(Br)cc1	32	/	.	.	.	/	.
Cc1cc2cc(CNC(=O)c3ccc(S(=O)(=O)N4CCCCC4)cc3)ccc2n1C	33	.	.	.	/	.	.
Cc1c(-c2nc(N)nc(Nc3ccccc3)n2)oc2ccccc12	52	.	.	.	.	.	.
Cc1cccc(C)c1NCc1nnc(SCC(=O)Nc2nc(-c3ccccc3)cs2)n1-c1ccccc1	.	.	.	.	.	.	/
COc1ccc(-c2nc(Cn3c(SCc4ccc(C)cc4)nc4ccncc43)c(C)o2)cc1OC	38.8	.	.	.	/	.	.
CCSc1ccc(C(=O)Nc2cccc(C)n2)cc1[N+](=O)[O-]	.	.	.	.	.	.	/
COc1cccc(OCC(=O)Nc2ccccc2NC(C)=O)c1	.	.	.	.	.	.	/
CN(C)Cc1cc(C(C)(C)C)cc(C(C)(C)C)c1O	.	.	.	.	.	.	/
COc1ccccc1NC(=O)Cn1nnc(C(=O)Nc2ccccc2)c1N	33	/	.	.	.	/	.
COc1ccc(/C=C/c2nc3ccccc3n2Cc2ccccc2OC)cc1	25	.	.	.	.	.	.
O=C(N/N=C/c1cccc(F)c1)NC1CCCCC1	.	.	.	.	.	.	/
COc1cccc(-c2sc3ccccc3c2-c2ccc(OCCN3CCCCC3)cc2)c1	34.5	.	.	/	/	.	.
O=C(Cn1nnc(-c2ccc(CN3CCOCC3)cc2)n1)N(c1ccccc1)c1ccccc1	.	.	.	.	.	.	/
COc1ccccc1NC(=O)c1nnn(CC(=O)Nc2cc(C)cc(C)c2)c1N	33	.	.	.	.	.	.
CC(C)C(=O)Nc1cccc(NC(=S)NC(=O)c2ccc(Cl)cc2)c1	28	.	.	.	.	.	.
N#C/C(=C\c1c[nH]c2ccccc12)C(=O)Nc1ncc(Cc2ccc(Cl)cc2Cl)s1	31	.	.	.	.	.	.
